Experimental data from paper PMC8341804 (RSC Chemical Biology, 2021).

Assays:
PC-3 cells [1] = experiment: Peptide uptake assay; assay type: cell-based; conditions: 5 μM FAM-labeled peptide, 4 h, fixed cells, fluorescence microscopy
In short: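 PC-3 cells were incubated with 5 μM 5(6)-carboxyfluorescein-labeled test compound for four hours, then imaged by fluorescence microscopy to assess intracellular distribution.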

PC-3 cells [2] = experiment: PMA induced cytoskeletal remodeling assay; assay type: cell-based; conditions: PC-3, serum starved 24 h, 5 μM peptide 4 h, 500 nM PMA 45 min
PKC = PKC substrate phosphorylation assay; assay type: cell-based; conditions: serum starved PC-3, 1, 2.5, 5 μM peptide 4 h, PMA 5 min; n = 3
In short: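 Serum-starved PC-3 cells were exposed to the test compound (1, 2.5 or 5 μM) or DMSO vehicle for 4 h. A catalytic PKC inhibitor reference was given at 500 nM for 90 min. Cells were then stimulated with 500 nM PMA for 5 min, harvested and analysed by western blot for PKC substrate phosphorylation; n = 3.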

[3] = target: Protein kinase C alpha type (Homo sapiens, UniProt P17252); experiment: Proteomic mass spectrometry of biotin-streptavidin pulldown; assay type: binding; conditions: 5 µM biotin labeled peptide, A549 lysate, LC-MS/MS
In short: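 Cell lysates were incubated for four hours with 5 μM biotin-labeled test compound or the corresponding scrambled control, with DMSO-treated lysate as negative control. Streptavidin–agarose beads were used for pulldown, and the eluates were analysed by mass spectrometry.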

| Substance | cellular uptake / cell permeability (PC-3 cells [1]) | cell morphology after PMA stimulation (phase contrast) (PC-3 cells [2]) | phosphorylated PKC substrates (anti-PKC p-Serine substrate western blot) (PKC) | Present in pulldown: Protein kinase C alpha type (PRKCA) [3] |
| --- | --- | --- | --- | --- |
| (5/6 FAM) - β-Ala - KAS(Nle)LCFKRRKK*AKA*K (sidechain bridge or staple) [CSTAD6] | considerable permeation | predominantly maintained a flat, elongated morphology | dose dependent reduction | – |
| (5/6 FAM) - β-Ala - KAS(Nle)LCFKRRK*AAK*LK (sidechain bridge or staple) [CSTAD5] | considerable permeation | predominantly maintained a flat, elongated morphology | dose dependent reduction | present |
